First the molecules themselves.
B1: GFP aptamer (parent)
chain: GCUUCUGGACUGCGAUGGGAGCACGAAACGUCGUGGCGCAAUUGGGUGGGGAAAGUCCUUAAAAGAGGGCCACCACAGAAGC

The data set covers variants of B1. As to the kind of experiment: HiTS-RAP. The following applies: with EGFP. The essentials:
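Aptamer templates containing a T7 promoter and ter site were sequenced on an Illumina GAIIx flowcell, transcribed in situ with T7 RNA polymerase and halted with GST-Tus for 30 minutes at 37°C. Clusters were imaged after 30 minutes at room temperature with EGFP-mOrange at 0.04 nM to 625 nM in fivefold steps. Kd was obtained from per-lane weighted Hill fits to decay-corrected, sequencing-normalised, per-sequence mean intensities, geometrically averaged over lanes. Three lanes entered that average, and non-rising sequences were given 125 nM.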
For the variant A27G G30A, the Kd (usually the equilibrium constant for the complex coming apart) was found to be 2.45 nM. Then U42A, with 31.8 nM; and U42C, with 6.72 nM; and U42G, with 7.09 nM. Then A27G U31C, with 4.55 nM; and G46C, with 58.8 nM. Then G46U, with 29.2 nM; and G46A, with 18.7 nM; and A28G A79G, with 3.44 nM. For C58U C74U, the Kd was determined as 5.94 nM. Consider C29A, for which the Kd was determined as 3.32 nM. In the case of C29U it was 4.49 nM; in that of C29G, 4.09 nM. In the case of A41G U47C it was 2.42 nM. Consider G30A C74U, for which the Kd was 5.86 nM. Then U34A, with 30.6 nM; and U34G, with 6.01 nM. Then U34C, with 24.2 nM; and C37U A77G, with 2.53 nM; and C58U C70U, with 4.84 nM. In the case of A28G A77G it was 2.55 nM; in that of A41G U43C, 12.7 nM. As for U31C A75G, the Kd came out at 14 nM. For U31C G68A, the Kd was 28.1 nM. Then C29U U34C, with 20.1 nM; and U60G, with 5.38 nM. In the case of U60A it was 1.71 nM.

U60C: the Kd came out at 16.6 nM. For U31C U42C, the Kd turned out to be 19.5 nM.

For the variant A28G C58U, the Kd came to 1.28 nM. A27G C74U: the Kd was found to be 3.31 nM.

Turning to U47C A79G, the Kd is 62.1 nM.

Consider U47C C73U, for which the Kd turned out to be 44.3 nM. Then C37U U43C, with 12.8 nM; and A27G G68A, with 17.3 nM.

For C32U G68A, the Kd was 60.2 nM.

For U31C G44A, the Kd stood at 1.82 nM. Then C57U, with no less than 125 nM; and C57G, with no less than 125 nM; and C57A, with no less than 125 nM. Then G30A C73U, with 0.856 nM; and A28G G46A, with 14.2 nM; and G30A A75G, with 41.1 nM. In the case of U31A it was 4.16 nM; in that of U31C, 4.31 nM. With U31G, the Kd worked out at 3.99 nM. Consider G30A G68A, for which the Kd worked out at 31.8 nM.

For U31C A40G, the Kd is 4.07 nM. In the case of U31C A79G it was 3.52 nM; in that of U34C A41G, 2.74 nM; in that of G30A G33A, 27.8 nM. In the case of U31C U43C it was 1.5 nM; in that of A28G A41G, 2.01 nM. As for U47C C58U, the Kd worked out at 2.94 nM.

As to A28G G68A, the Kd worked out at 32.8 nM. In the case of G45A it was 28.2 nM. Then G45C, with 178 nM. Then G45U, with 22.7 nM; and A27U, with 3.98 nM; and C32A, with 3.24 nM.

In the case of C32G, the Kd was found to be 4.95 nM. In the case of C32U it was 4.26 nM. In the case of U47A it was 8.14 nM; in that of U47G, 5.28 nM; in that of U47C, 8.1 nM. With G33A C73U, the dissociation constant Kd is 8.48 nM.

Regarding G30U, the Kd amounted to 3.95 nM. Then G30A, with 4.37 nM; and G30C, with 4.2 nM. In the case of C32U U43C it was 2.27 nM. Then U42C A77G, with 13.7 nM; and C58U C73U, with 0.976 nM. Take A28G U42C: the dissociation constant (Kd) is 6.79 nM. In the case of A27G U34C it was 9.07 nM; in that of G55U, 9.31 nM; in that of G55C, 50.8 nM.

In the case of G55A, the Kd was no less than 125 nM. In the case of C29U C74U it was 1.86 nM; in that of A41C, 10.1 nM. Then A41G, with 5.96 nM.

In the case of A41U, the equilibrium dissociation constant (Kd) worked out at 4.87 nM. In the case of G36U it was no less than 125 nM; in that of G36A, 63.3 nM. In the case of G36C, the Kd is no less than 125 nM.

Take A40C: the Kd was no less than 125 nM. In the case of A40G it was 4.95 nM; in that of A40U, 21.7 nM; in that of A40G A77G, 4.67 nM.

A28G U60C: the Kd was 13.9 nM. As for U43G, the Kd worked out at 19.5 nM. Then U43A, with 5.22 nM; and U43C, with 4.76 nM; and C37A, with 5.05 nM. In the case of C37U, the Kd worked out at 19.1 nM. Take C37G: the Kd is 15.5 nM. In the case of A53U it was 118 nM; in that of A53G, 33.3 nM; in that of A41G C74U, 5.07 nM. Then A27G U43C, with 4.45 nM; and G50C, with 67.7 nM; and G50U, with 12.3 nM. Then G50A, with 68 nM; and G51U, with 28.8 nM; and G51C, with no less than 125 nM.

On to G51A, for which the Kd came out at 8.55 nM. Take C32U C70U: the dissociation constant (Kd) stood at 11.5 nM.

For the variant U31C A41G, the Kd was found to be 3.04 nM.

For A61G, the Kd turned out to be 3.47 nM.

As to A61C, the Kd was 5.03 nM. Then A27G G33A, with 5.11 nM; and U59C A77G, with 0.842 nM.

On to C29U U31C, for which the Kd came to 2.86 nM. Then U42C U47C, with 19.6 nM; and A28G C37U, with 7.93 nM. In the case of A52U it was no less than 125 nM; in that of A52C, 43.6 nM; in that of A52G, 12.3 nM.

Turning to C32U A79G, the Kd is 5.26 nM.

For U42C C74U, the Kd was determined as 1.05 nM.

As for C39U, the Kd worked out at 10.3 nM.

Turning to C39G, the Kd worked out at 9.2 nM.

A54U: the Kd was no less than 125 nM. In the case of A54C it was no less than 125 nM; in that of A54G, 65.4 nM; in that of U34C A77G, 18 nM. Then G44A, with 5.26 nM; and G44C, with 34.8 nM. In the case of G44U it was 93.2 nM; in that of A41G A77G, 7.24 nM; in that of U43C A77G, 5.23 nM. For the variant A28G U31C, the Kd worked out at 5.74 nM. Regarding U59G, the Kd came to 6.85 nM. Then U59C, with 16.6 nM; and U59A, with 10.1 nM. Then U34C C58U, with 68.2 nM; and A28G G44A, with 4.96 nM; and G38A, with 28 nM. In the case of G38U it was 14.5 nM; in that of G38C, 83.5 nM; in that of U31C C58U, 1.14 nM. With U56G, the Kd stood at 3.15 nM. Then U56A, with no less than 125 nM. For U56C, the Kd was no less than 125 nM. For G49U, the Kd is 11.1 nM. With G49A, the dissociation constant Kd was determined as 21.5 nM. Turning to G49C, the Kd worked out at 57.7 nM. Then C37U C73U, with 24 nM. In the case of C32U C74U it was 11.9 nM; in that of A27G G46A, 12.7 nM. In the case of A28G U47C, the Kd stood at 1.08 nM. In the case of A28G U47A it was 3.89 nM; in that of G48C, no less than 125 nM; in that of G48A, no less than 125 nM. In the case of G48U, the Kd was determined as 21.3 nM. Then A28C, with 6.92 nM; and A28G, with 4.55 nM; and A28U, with 4.46 nM. Then G33C, with no less than 125 nM; and G33A, with 11.6 nM. As to G33U, the Kd amounted to 35.1 nM. In the case of A40G C73U it was 4.47 nM. As to C58U, the equilibrium dissociation constant (Kd) was 1.21 nM.

Consider C58G, for which the Kd turned out to be 29.1 nM. In the case of G33A A79G it was 11.9 nM; in that of G35A, no less than 125 nM; in that of G35C, no less than 125 nM. Then G35U, with no less than 125 nM.

Source of the values: the RNAGym collection of RNA variant scans (doi:10.1038/nmeth.2970).
